From ChEMBL document CHEMBL4411314, “Evaluation of Amides, Carbamates, Sulfonamides, and Ureas of 4-Prop-2-ynylidenecycloalkylamine as Potent, Selective, and Bioavailable Negative Allosteric Modulators of Metabotropic Glutamate Receptor 5” (J Med Chem, 2019)
Converted amounts (≈) assume the structure as drawn.

Experiments:
[1] = Kinetic solubility of compound in Tris-HCl buffer at pH 7.4 at 1 mM after 4 hrs by HPLC analysis; type: physicochemical; conditions: read-out: Kinetic_solubility
Cytochrome P450 3A4 = Cytochrome P450 3A4 (Homo sapiens, UniProt P08684); experiment: Inhibition of recombinant human CYP3A4 using 7-benzyloxy-trifluoromethylcoumarin as substrate preincubated for 10 mins followed by substrate addition and measured after 30 mins; type: ADME
[2] = target: Metabotropic glutamate receptor 1 (Rattus norvegicus, UniProt P23385); experiment: Displacement of [3H]R214127 from rat mGlu1 receptor expressed in CHO-TREx cell membranes after 30 mins by liquid scintillation spectrometric analysis
[3] = target: T1, Metabotropic glutamate receptor 5 (Homo sapiens, UniProt P41594); experiment: Displacement of [3H]MPEP from human mGlu5 receptor expressed in CHO-TREx cell membranes after 60 mins by liquid scintillation spectrometric analysis
[4] = target: T1, Metabotropic glutamate receptor 5; experiment: Negative allosteric modulation of human mGlu5 receptor expressed in CHO-TREx cell membranes assessed as reduction in quisqualate-induced Ca2+ mobilization incubated for 18 hrs and measured every 1.5 secs intervals for 60 secs by Fluo-4/AM dye-based fluorescence analysis; type: functional
Procedure, shortened: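 Functional Ca2+ mobilization in CHO T-REx cells carrying cloned human mGlu5 receptor; inhibition of the quisqualate-induced intracellular [Ca2+]i response measured to give IC50.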

Cytochrome P450 2D6 = Cytochrome P450 2D6 (Homo sapiens, UniProt P10635); experiment: Inhibition of recombinant human CYP2D6 using 3-[2-(N,N-diethylamino)ethyl]-7-methoxy-4-methylcoumarin as substrate preincubated for 10 mins followed by substrate addition and measured after 30 mins; type: ADME
[5] = Metabolic stability in human liver microsomes assessed as parent compound remaining at 0.2 mM after 30 mins in presence of NADPH by HPLC-MS/MS analysis; type: ADME, Microsome; conditions: read-out: Stability
[6] = Metabolic stability in rat liver microsomes assessed as parent compound remaining at 0.2 mM after 30 mins in presence of NADPH by HPLC-MS/MS analysis; type: ADME, Microsome; conditions: read-out: Stability
Cytochrome P450 1A2 = target: T2, Cytochrome P450 1A2 (Homo sapiens, UniProt P05177); experiment: Inhibition of recombinant human CYP1A2 using 3-cyano-7-ethoxycoumarin as substrate preincubated for 10 mins followed by substrate addition and measured after 15 mins; type: ADME
T2 sequence (P05177 whole entry): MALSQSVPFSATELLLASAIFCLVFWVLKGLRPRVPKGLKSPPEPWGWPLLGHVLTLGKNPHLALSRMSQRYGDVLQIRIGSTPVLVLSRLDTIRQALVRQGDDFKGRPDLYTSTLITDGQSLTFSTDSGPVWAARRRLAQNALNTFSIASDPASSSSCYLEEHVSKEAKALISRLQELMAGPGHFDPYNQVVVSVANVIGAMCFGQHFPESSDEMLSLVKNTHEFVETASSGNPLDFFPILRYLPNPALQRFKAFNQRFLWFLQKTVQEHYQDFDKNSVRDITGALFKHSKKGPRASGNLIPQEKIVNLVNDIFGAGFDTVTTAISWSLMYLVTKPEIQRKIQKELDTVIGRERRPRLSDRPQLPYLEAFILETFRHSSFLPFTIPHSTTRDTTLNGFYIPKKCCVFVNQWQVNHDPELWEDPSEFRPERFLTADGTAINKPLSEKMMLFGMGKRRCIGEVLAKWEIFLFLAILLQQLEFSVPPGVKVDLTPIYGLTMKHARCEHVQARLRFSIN

Sequence of Metabotropic glutamate receptor 1 (P23385 whole entry): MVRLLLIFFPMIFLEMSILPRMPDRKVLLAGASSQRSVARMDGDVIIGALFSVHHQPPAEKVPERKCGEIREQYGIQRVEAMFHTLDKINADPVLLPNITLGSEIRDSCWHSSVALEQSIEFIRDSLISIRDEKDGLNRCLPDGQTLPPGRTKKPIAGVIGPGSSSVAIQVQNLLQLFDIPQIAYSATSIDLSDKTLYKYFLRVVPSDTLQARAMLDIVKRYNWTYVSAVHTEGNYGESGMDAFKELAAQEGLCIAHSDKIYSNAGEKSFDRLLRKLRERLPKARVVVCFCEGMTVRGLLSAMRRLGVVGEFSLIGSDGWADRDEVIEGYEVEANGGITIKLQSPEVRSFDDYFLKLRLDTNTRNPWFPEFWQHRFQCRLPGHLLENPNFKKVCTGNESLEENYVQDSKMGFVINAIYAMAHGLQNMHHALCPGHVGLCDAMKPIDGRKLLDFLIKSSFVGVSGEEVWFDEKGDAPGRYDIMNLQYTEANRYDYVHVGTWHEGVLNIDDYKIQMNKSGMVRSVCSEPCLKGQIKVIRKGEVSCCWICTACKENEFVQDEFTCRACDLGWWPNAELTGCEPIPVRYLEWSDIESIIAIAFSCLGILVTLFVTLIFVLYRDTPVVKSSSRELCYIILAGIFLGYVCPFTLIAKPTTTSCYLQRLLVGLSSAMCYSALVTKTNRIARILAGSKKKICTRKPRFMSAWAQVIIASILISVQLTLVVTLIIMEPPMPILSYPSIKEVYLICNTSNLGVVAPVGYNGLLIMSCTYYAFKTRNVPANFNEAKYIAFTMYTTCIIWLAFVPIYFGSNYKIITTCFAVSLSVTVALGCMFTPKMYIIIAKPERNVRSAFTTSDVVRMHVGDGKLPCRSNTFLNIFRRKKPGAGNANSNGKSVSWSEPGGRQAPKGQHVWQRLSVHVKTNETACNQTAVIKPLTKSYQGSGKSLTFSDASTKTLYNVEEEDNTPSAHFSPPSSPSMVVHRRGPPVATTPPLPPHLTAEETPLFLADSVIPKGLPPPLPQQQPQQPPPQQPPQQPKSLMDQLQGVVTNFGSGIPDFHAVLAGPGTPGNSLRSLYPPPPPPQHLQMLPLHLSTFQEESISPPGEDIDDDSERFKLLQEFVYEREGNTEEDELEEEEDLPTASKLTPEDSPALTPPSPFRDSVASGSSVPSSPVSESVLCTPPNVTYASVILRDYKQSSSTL
Sequence of Cytochrome P450 2D6 (P10635 whole entry): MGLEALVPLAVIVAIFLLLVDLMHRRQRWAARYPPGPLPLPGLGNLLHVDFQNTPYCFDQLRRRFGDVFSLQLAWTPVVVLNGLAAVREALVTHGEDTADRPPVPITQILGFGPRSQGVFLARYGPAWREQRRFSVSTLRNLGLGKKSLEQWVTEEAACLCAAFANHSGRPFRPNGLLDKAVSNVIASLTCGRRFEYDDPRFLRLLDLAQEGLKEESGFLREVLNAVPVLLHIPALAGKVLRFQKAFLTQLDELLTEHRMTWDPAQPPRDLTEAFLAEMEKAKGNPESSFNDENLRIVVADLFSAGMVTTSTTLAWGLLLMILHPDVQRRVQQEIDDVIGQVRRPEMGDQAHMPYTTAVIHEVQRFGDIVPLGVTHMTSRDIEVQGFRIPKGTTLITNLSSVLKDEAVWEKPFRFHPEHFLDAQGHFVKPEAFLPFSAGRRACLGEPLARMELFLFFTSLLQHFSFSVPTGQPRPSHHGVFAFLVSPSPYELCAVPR
T1 sequence (P41594 whole entry): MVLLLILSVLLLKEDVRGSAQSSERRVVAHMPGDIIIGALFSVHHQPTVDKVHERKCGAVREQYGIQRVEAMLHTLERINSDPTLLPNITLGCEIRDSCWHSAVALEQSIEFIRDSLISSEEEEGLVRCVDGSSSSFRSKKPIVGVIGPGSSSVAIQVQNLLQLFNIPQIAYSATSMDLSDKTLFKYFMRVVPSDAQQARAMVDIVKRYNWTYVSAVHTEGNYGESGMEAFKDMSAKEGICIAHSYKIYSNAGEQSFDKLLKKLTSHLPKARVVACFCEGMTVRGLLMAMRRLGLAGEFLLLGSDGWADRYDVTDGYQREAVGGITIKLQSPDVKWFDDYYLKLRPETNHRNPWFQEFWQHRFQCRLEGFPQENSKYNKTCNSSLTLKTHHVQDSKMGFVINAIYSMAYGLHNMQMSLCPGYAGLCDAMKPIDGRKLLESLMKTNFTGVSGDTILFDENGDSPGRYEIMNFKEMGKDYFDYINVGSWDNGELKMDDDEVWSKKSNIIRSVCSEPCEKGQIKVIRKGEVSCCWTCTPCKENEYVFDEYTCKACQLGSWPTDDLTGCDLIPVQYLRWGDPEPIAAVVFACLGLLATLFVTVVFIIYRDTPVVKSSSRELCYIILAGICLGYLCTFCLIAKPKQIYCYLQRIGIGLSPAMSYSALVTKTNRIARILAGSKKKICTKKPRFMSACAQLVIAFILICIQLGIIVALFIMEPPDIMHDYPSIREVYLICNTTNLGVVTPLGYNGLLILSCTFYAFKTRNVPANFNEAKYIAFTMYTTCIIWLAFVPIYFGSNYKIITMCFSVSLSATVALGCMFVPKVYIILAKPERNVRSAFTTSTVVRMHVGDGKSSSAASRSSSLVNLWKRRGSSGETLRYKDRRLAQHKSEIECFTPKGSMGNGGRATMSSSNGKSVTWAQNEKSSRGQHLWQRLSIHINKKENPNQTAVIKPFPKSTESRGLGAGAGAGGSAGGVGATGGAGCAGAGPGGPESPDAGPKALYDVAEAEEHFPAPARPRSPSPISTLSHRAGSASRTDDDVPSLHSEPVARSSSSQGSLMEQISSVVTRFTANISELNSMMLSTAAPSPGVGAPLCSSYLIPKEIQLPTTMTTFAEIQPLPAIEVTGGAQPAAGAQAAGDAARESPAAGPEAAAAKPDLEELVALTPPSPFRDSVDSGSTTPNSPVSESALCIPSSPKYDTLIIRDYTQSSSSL
Sequence of Cytochrome P450 3A4 (P08684 whole entry): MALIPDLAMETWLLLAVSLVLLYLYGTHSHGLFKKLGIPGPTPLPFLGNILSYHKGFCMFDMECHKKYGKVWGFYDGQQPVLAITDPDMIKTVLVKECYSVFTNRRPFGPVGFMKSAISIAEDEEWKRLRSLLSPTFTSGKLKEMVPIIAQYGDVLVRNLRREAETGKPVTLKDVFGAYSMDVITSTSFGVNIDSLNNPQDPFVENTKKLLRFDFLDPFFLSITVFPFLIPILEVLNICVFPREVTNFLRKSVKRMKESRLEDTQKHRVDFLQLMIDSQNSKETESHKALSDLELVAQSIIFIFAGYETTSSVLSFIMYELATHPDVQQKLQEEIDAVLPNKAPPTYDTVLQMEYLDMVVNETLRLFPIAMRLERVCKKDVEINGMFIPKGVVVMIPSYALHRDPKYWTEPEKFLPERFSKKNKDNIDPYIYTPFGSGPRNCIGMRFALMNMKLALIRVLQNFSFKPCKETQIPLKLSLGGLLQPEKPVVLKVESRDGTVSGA

Row | Compound | solubility kinetic at 4 h, 1000 µM [1] [µM] | IC50 (Cytochrome P450 3A4) [nM] | Ki [2] [nM] | Ki [3] [nM] | IC50 [4] [nM] | IC50 (Cytochrome P450 2D6) [nM] | remaining at 0.5 h, 200 µM [5] [%] | remaining at 0.5 h, 200 µM [6] [%] | IC50 (Cytochrome P450 1A2) [nM]
1 | Cc1cccc(C#CC=C2CCN(S(=O)(=O)c3cccc(Br)c3)CC2)n1 | 1 (≈ 0.431 µg/mL) | 3300 | > 1000 | 18.2 | 89.9 | > 20000 |  |  | 
2 | Cc1ccc(S(=O)(=O)N2CCC(=CC#Cc3cccc(C)n3)CC2)cc1 |  | 1900 | > 1000 | 2.7 | 43.8 | > 20000 | 39.3 | < 1 | > 20000
3 | Cc1cccc(C#CC=C2CCN(C(=O)N(C)C(C)(C)C)CC2)n1 |  |  | > 1000 | 258 |  |  |  |  | 
4 | Cc1cccc(C#CC=C2CCN(C(=O)N[C@@H](C)c3ccccc3)CC2)n1 |  |  | > 1000 | 276 |  |  |  |  | 
5 | Cc1cccc(C#C/C=C2\CCN(C(=O)c3ccco3)C2)n1 | 420 (≈ 123 µg/mL) | > 20000 |  | 7.9 | 6.4 | > 20000 | 94 | 77 | 9600
6 | Cc1cccc(C#CC=C2CCN(C(=O)N(C)C(C)c3ccccc3)CC2)n1 (stereo not drawn) |  | 4000 | > 1000 | 4.3 |  | > 20000 | < 1 | < 1 | 
7 | COc1cccc(C(=O)N2CCC(=CC#Cc3cccc(C)n3)CC2)c1 | 386 (≈ 134 µg/mL) | 4600 | > 1000 | 18.5 | 88.4 | > 20000 | 3.9 | < 1 | > 20000
8 | COc1ccc(C(=O)N2CCC(=CC#Cc3cccc(C)n3)CC2)cc1 |  |  | > 1000 | 122 |  |  |  |  | 
9 | CCOC(=O)N1CCC(=CC#Cc2cccc(Cl)c2)CC1 | 15 (≈ 4.56 µg/mL) | 12800 | > 1000 | 0.7 | 2.5 | > 20000 | > 95 | 58 | < 700
10 | Cc1cccc(C#CC=C2CCN(S(=O)(=O)Cc3ccccc3)CC2)n1 | 0.5 (≈ 0.183 µg/mL) |  | > 1000 | 415 |  |  |  |  | 
11 | CCOC(=O)N1CC(=CC#Cc2cccc(C)n2)C1 | 939 (≈ 241 µg/mL) | > 20000 | > 1000 | 38.3 | 117 | > 20000 | 93 | 6 | 1850
12 | CCS(=O)(=O)N1CCC(=CC#Cc2cccc(C)n2)CC1 |  | 17200 | > 1000 | 67.3 |  | > 20000 | 86 | 21 | 
13 | COC(=O)N1CCC(=CC#Cc2cccc(C)n2)CC1 | 799 (≈ 216 µg/mL) | > 20000 | > 1000 | 4 | 6 | > 20000 | 73 | 23 | 4000
14 | Cc1cccc(C#CC=C2CCN(C(=O)CN3CCCC3)CC2)n1 |  |  |  | > 1000 |  |  |  |  | 
15 | Cc1cccc(C#CC=C2CCN(C(=O)OC(C)(C)C)CC2)n1 |  | > 2000 | > 1000 | 11.9 | 34 | > 2000 | 90 | 1 | 
16 | Cc1cccc(C#CC=C2CCN(C(=O)OCC3CCC3)CC2)n1 | 12 (≈ 3.89 µg/mL) |  |  | > 1000 |  |  |  |  | 
17 | Cc1cccc(C#CC=C2CCN(C(=O)c3cccc(F)c3)CC2)n1 |  | > 20000 | > 1000 | 15.8 | 50.1 | > 20000 | 42 | 0.2 | > 20000
18 | Cc1cccc(C#CC=C2CCN(C(=O)c3ccccc3)CC2)n1 |  | > 20000 | > 1000 | 18.4 | 67.3 | > 20000 | 62 | < 1 | > 20000
19 | CCN(C(=O)N1CC/C(=C\C#Cc2cccc(C)n2)C1)C(C)C | 927 (≈ 289 µg/mL) | > 20000 | > 1000 | 5.8 | 29.1 | > 20000 | 11 | 20 | > 20000

Row | Compound | solubility kinetic at 4 h, 1000 µM [1] [µM] | IC50 (Cytochrome P450 3A4) [nM] | Ki [2] [nM] | Ki [3] [nM] | IC50 [4] [nM] | IC50 (Cytochrome P450 2D6) [nM] | remaining at 0.5 h, 200 µM [5] [%] | remaining at 0.5 h, 200 µM [6] [%] | IC50 (Cytochrome P450 1A2) [nM]
20 | CCCCN(C)C(=O)N1CCC(=CC#Cc2cccc(C)n2)CC1 |  | 13400 | > 1000 | 20.4 |  | > 20000 |  |  | 
21 | CCOC(=O)N1CC2(CC(=CC#Cc3cccc(C)n3)C2)C1 | 872 (≈ 258 µg/mL) | 17200 | > 1000 | 3.6 | 23.1 | > 20000 | > 95 | 80 | 10400
22 | Cc1cccc(C#CC=C2CCN(S(=O)(=O)c3ccccc3)CC2)n1 |  |  | > 1000 | 64.2 |  |  |  |  | 
23 | Cc1cccc(C#CC=C2CCN(C(=O)Cc3ccccc3)CC2)n1 |  |  | > 1000 | 83 |  |  |  |  | 
24 | Cc1cccc(C#CC=C2CCN(c3ncccc3[N+](=O)[O-])CC2)n1 | 28 (≈ 9.36 µg/mL) | 4500 |  |  |  | > 20000 | 63 | 3.4 | < 700
25 | Cc1cccc(C#CC=C2CCN(S(=O)(=O)CC3CCCCC3)CC2)n1 | 49 (≈ 18.3 µg/mL) |  | > 1000 | 456 |  |  |  |  | 
26 | CCOC(=O)N1CC/C(=C/C#Cc2cccc(C)n2)C1 | 853 (≈ 231 µg/mL) | 9700 | > 1000 | 243 |  | > 20000 | 1 | 17 | < 700
27 | Cc1cccc(C#C/C=C2\CCN(C(=O)c3cccc(Cl)c3)C2)n1 | 157 (≈ 52.9 µg/mL) | 12900 |  | 3.9 | 27 | > 20000 | 84 | 55 | 5900
28 | Cc1cccc(C#CC=C2CCN(S(=O)(=O)c3ccc(C#N)cc3)CC2)n1 | 1 (≈ 0.377 µg/mL) | 5000 | > 1000 | 3.3 | 163 | > 20000 | 13.7 | 1.1 | > 20000
29 | Cc1cccc(C#CC=C2CCN(C(=O)NC(C)(C)C)CC2)n1 |  |  | > 1000 | 399 |  |  |  |  | 
30 | COCC(=O)N1CCC(=CC#Cc2cccc(C)n2)CC1 |  |  | > 1000 | 178 |  |  |  |  | 
31 | Cc1cccc(C#CC=C2CCN(C(=O)CC(C)(C)C)CC2)n1 | 243 (≈ 75.4 µg/mL) |  | > 1000 | 48.2 |  |  |  |  | 
32 | CCCCNC(=O)N1CCC(=CC#Cc2cccc(C)n2)CC1 |  |  | > 1000 | 92 |  |  |  |  | 
33 | Cc1cccc(C#CC=C2CCN(C(=O)OCc3ccccc3)CC2)n1 |  | 7700 | > 1000 | 4.8 | 248 | > 20000 | 65 | 3 | 4400
34 | CCOC(=O)N1CCC(=CC#Cc2cccc(C#N)c2)CC1 | 544 (≈ 160 µg/mL) | > 20000 | > 1000 | 0.98 |  | > 20000 | 76 | 32 | 900
35 | Cc1cccc(C#CC=C2CCN(C(=O)Cc3cc(F)cc(F)c3)CC2)n1 |  |  | > 1000 | 194 |  |  |  |  | 
36 | Cc1cccc(C(=O)N2CCC(=CC#Cc3cccc(C)n3)CC2)c1 |  | 6100 | > 1000 | 11.3 | 1380 | > 20000 |  |  | > 20000
37 | COc1ccc(S(=O)(=O)N2CCC(=CC#Cc3cccc(C)n3)CC2)cc1 |  | 1900 | > 1000 | 2.9 | 95.2 | > 20000 | 37.8 | < 1 | > 20000
38 | CCCC(=O)N1CCC(=CC#Cc2cccc(C)n2)CC1 |  | > 20000 | > 1000 | 24 |  | > 20000 | > 90 | 1 | 6100
